The source of these data is ChEMBL document CHEMBL3826879, “Synthesis and biological evaluation of analogues of the potent ADAM8 inhibitor cyclo(RLsKDK) for the treatment of inflammatory diseases and cancer metastasis” (Bioorg Med Chem, 2016).

This assay addresses T1, Disintegrin and metalloproteinase domain-containing protein 8 (Homo sapiens, UniProt P78325).
T1 sequence (P78325 whole entry): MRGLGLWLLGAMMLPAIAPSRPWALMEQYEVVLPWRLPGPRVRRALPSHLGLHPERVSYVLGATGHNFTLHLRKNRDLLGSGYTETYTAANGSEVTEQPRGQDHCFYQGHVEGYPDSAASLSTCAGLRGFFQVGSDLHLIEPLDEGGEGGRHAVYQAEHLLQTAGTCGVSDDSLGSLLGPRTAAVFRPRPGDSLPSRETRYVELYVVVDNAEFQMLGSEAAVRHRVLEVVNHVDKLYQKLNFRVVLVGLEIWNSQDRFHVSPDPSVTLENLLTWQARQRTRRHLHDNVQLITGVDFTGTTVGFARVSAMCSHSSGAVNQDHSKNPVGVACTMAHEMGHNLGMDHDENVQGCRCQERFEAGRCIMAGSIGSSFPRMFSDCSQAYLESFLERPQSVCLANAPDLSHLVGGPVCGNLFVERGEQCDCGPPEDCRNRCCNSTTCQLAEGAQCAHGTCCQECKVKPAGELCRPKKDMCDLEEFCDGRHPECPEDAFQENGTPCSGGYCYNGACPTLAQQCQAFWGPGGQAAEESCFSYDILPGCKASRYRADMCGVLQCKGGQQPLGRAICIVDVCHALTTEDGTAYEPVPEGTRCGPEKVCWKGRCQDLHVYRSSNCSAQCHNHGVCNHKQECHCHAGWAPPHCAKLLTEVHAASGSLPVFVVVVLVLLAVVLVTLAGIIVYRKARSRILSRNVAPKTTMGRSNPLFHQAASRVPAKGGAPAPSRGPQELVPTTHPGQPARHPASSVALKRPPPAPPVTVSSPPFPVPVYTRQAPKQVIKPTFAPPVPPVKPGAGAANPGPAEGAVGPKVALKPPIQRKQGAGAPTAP
In words: Inhibition of ADAM8 (unknown origin) expressed in African green monkey COS7 cells co-expressing CD23 assessed as inhibition of CD23 shedding after 6 hrs by ELISA. It is filed as cell-based, COS-7. A digest of the protocol: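 COS7 cells co-transfected with CD23 and ADAM8 cDNA, seeded at 2 × 10^5 cells/well and exposed to peptide at 10 nM–10 μM for 6 h. Supernatant CD23 measured by sandwich ELISA: biotinylated anti-CD23 monoclonal antibody, 2 h at room temperature, streptavidin–HRP 1 h, TMB substrate, absorbance at 405 nm. Samples in duplicate against 400–12.5 units/mL standards. IC50 derived.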
In general terms: ELISA stands for enzyme-linked immunosorbent assay.

Where a SMILES comes first, the peptide text is derived from it. Bridges are numbered along the chain shown (N, C = ends). [ ]: non-standard residue; d: D form. Arg(NO2) = N=C(NCCC[C@H](N)C(=O)O)N[N+](=O)[O-]; Lys(Me3) = C[N+](C)(C)CCCC[C@H](N)C(=O)O; hArg = N=C(N)NCCCC[C@H](N)C(=O)O; tBuAla = CC(C)(C)C[C@H](N)C(=O)O; Cit = NC(=O)NCCC[C@H](N)C(=O)O; hLeu = CC(C)CC[C@H](N)C(=O)O; β3hS = N[C@@H](CO)CC(=O)O; Nle = CCCC[C@H](N)C(=O)O; Orn = NCCC[C@H](N)C(=O)O; Dab = NCC[C@H](N)C(=O)O; Nva = CCC[C@H](N)C(=O)O; Dap = NC[C@H](N)C(=O)O; βAla = NCCC(=O)O

`CC(C)C[C@@H]1NC(=O)[C@H](CCCNC(=N)N)NC(=O)[C@H](CCCCN)NC(=O)[C@H](CC(=O)O)NC(=O)[C@H](CCCCN)NC(=O)C[C@@H](C(=O)O)NC1=O` (KDKRLD-OH; lactam N-6): the 50% inhibitory concentration (IC50) came out at 420 nM.
The value for `CC(C)C[C@@H]1NC(=O)[C@H](CCCNC(=N)N)NC(=O)[C@H](CCCCN)NC(=O)[C@H](CC(=O)O)NC(=O)[C@H](CCCCN)NC(=O)[C@H](CO)NC1=O` (cyclo(DKRLSK)) was 240 nM.
In the case of `CC(C)C[C@@H]1NC(=O)[C@H](CCCNC(=N)N)NC(=O)[C@H](CCCCN)NC(=O)[C@H](CC(=O)O)NC(=O)[C@H](CCCCN)NC(=O)C[C@H](CO)NC1=O` (cyclo(DKRL[β3hS]K)) it was 157 nM; in that of `CC(C)C[C@@H]1NC(=O)[C@H](CCCNC(=N)N)NC(=O)[C@H](CCCCN)NC(=O)[C@H](CC(=O)O)NC(=O)[C@H](CCCCN)NC(=O)CCNC1=O` (cyclo(DKRL[βAla]K)), 1650 nM.
Regarding `CCCC[C@@H]1NC(=O)[C@H](CCCNC(=N)N)NC(=O)[C@H](CCCCN)NC(=O)[C@H](CC(=O)O)NC(=O)[C@H](CCCCN)NC(=O)CCNC1=O` (cyclo(DKR[Nle][βAla]K)), the IC50 was found to be 378 nM.
In the case of `CCC[C@@H]1NC(=O)[C@H](CCCNC(=N)N)NC(=O)[C@H](CCCCN)NC(=O)[C@H](CC(=O)O)NC(=O)[C@H](CCCCN)NC(=O)CCNC1=O` (cyclo(DKR[Nva][βAla]K)) it was 452 nM; in that of `CC(C)CC[C@@H]1NC(=O)[C@H](CCCNC(=N)N)NC(=O)[C@H](CCCCN)NC(=O)[C@H](CC(=O)O)NC(=O)[C@H](CCCCN)NC(=O)C[C@H](CO)NC1=O` (cyclo(DKR[hLeu][β3hS]K)), 142 nM.
The value for `CC(C)CC[C@@H]1NC(=O)[C@H](CCCNC(=N)N)NC(=O)[C@H](CCCCN)NC(=O)[C@H](CC(=O)O)NC(=O)[C@H](CCCCN)NC(=O)CCNC1=O` (cyclo(DKR[hLeu][βAla]K)) was 220 nM.
In the case of `CC(C)(C)C[C@@H]1NC(=O)[C@H](CCCNC(=N)N)NC(=O)[C@H](CCCCN)NC(=O)[C@H](CC(=O)O)NC(=O)[C@H](CCCCN)NC(=O)CCNC1=O` (cyclo(DKR[tBuAla][βAla]K)) it was 256 nM; in that of `CC(C)C[C@@H]1NC(=O)[C@H](CCCCNC(=N)N)NC(=O)[C@H](CCCCN)NC(=O)[C@H](CC(=O)O)NC(=O)[C@H](CCCCN)NC(=O)C[C@H](CO)NC1=O` (cyclo(DK[hArg]L[β3hS]K)), 368 nM; in that of `CC(C)C[C@@H]1NC(=O)[C@H](CCCNC(=N)N)NC(=O)[C@H](CCN)NC(=O)[C@H](CC(=O)O)NC(=O)[C@H](CCCCN)NC(=O)CCNC1=O` (cyclo(D[Dab]RL[βAla]K)), greater than 5000 nM.
Regarding `CC(C)C[C@@H]1NC(=O)[C@H](CCCNC(=N)N)NC(=O)[C@H](CN)NC(=O)[C@H](CC(=O)O)NC(=O)[C@H](CCCCN)NC(=O)CCNC1=O` (cyclo(D[Dap]RL[βAla]K)), the half-maximal inhibitory concentration (IC50) is greater than 5000 nM.
In the case of `CC(C)C[C@@H]1NC(=O)[C@H](CCCNC(=N)N)NC(=O)[C@H](CCCC[N+](C)(C)C)NC(=O)[C@H](CC(=O)O)NC(=O)[C@H](CCCCN)NC(=O)CCNC1=O` (cyclo(D[Lys(Me3)]RL[βAla]K)) it was greater than 10000 nM; in that of `CC(C)C[C@@H]1NC(=O)[C@H](CCCNC(=N)N)NC(=O)[C@H](CCCN)NC(=O)[C@H](CC(=O)O)NC(=O)[C@H](CCCCN)NC(=O)CCNC1=O` (cyclo(D[Orn]RL[βAla]K)), greater than 5000 nM.
The value for `CC(C)C[C@@H]1NC(=O)[C@H](CCCNC(=N)N[N+](=O)[O-])NC(=O)[C@H](CCCCN)NC(=O)[C@H](CC(=O)O)NC(=O)[C@H](CCCCN)NC(=O)C[C@H](CO)NC1=O` (cyclo([Arg(NO2)]L[β3hS]KDK)) was 1240 nM.
The value for `CC(C)C[C@@H]1NC(=O)[C@H](CCCNC(=N)N[N+](=O)[O-])NC(=O)[C@H](CCCCN)NC(=O)[C@H](CC(=O)O)NC(=O)[C@H](CCCCN)NC(=O)CCNC1=O` (cyclo([Arg(NO2)]L[βAla]KDK)) was 2350 nM; that for `CC(C)C[C@@H]1NC(=O)[C@H](CCCNC(N)=O)NC(=O)[C@H](CCCCN)NC(=O)[C@H](CC(=O)O)NC(=O)[C@H](CCCCN)NC(=O)C[C@H](CO)NC1=O` (cyclo([Cit]L[β3hS]KDK)) was 192 nM; that for `CC(C)C[C@@H]1NC(=O)[C@H](CCCNC(N)=O)NC(=O)[C@H](CCCCN)NC(=O)[C@H](CC(=O)O)NC(=O)[C@H](CCCCN)NC(=O)CCNC1=O` (cyclo([Cit]L[βAla]KDK)) was 890 nM.

The term IC50 denotes the point on the concentration scale where inhibition reaches its midpoint.
